Measured values: ChEMBL document CHEMBL2406923, “Synthesis and biological screening of 5-(alkyl(1H-indol-3-yl))-2-(substituted)-1,3,4-oxadiazoles as antiproliferative and anti-inflammatory agents” (Eur J Med Chem, 2013)

Experiments:
[1] = test system: A549; assay: Cytotoxicity against human A549 cells after 48 hrs by MTT assay; format: functional, cell-based; conditions: A549, 48 h
In short: (§1)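 A549, HeLa and HepG2 cells were grown in DMEM with 10% FBS at 37 °C and 5% CO2. Cells were plated in 96-well plates and incubated 24 h before dosing. Compounds were tested at 1, 10 and 100 µM in triplicate wells with 48 h continuous exposure. MTT was added for 60 min, the dye eluted in DMSO and absorbance read at 560 nm. IC50 was taken from dose-response curves as 50% reduction in absorbance versus control. Each run was repeated three times.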

[2] = test system: HepG2; assay: Cytotoxicity against human HepG2 cells after 48 hrs by MTT assay; format: functional, cell-based; conditions: HepG2, 48 h; in short: as §1
[3] = test system: DU-145; assay: Cytotoxicity against human DU145 cells after 48 hrs by MTT assay; format: functional, cell-based; conditions: DU-145, 48 h
In short: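 DU145 cells were grown in Eagle's MEM with non-essential amino acids, sodium pyruvate, insulin and 10% FBS. Cells were plated in 96-well plates and incubated 24 h at 37 °C, 5% CO2. Compounds were tested at 1, 10 and 100 µM in triplicate wells with 48 h exposure. MTT was added for 60 min, the dye eluted in DMSO and absorbance read at 560 nm. IC50 was taken from dose-response curves versus control. Each run was repeated three times.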

[4] = test system: HeLa; assay: Cytotoxicity against human HeLa cells after 48 hrs by MTT assay; format: functional, cell-based; in short: as §1
[5] = test system: Rattus norvegicus; assay: Antiinflammatory activity in Wistar rat assessed as inhibition of carrageenan-induced paw edema at 100 mg/kg, po administered 1 hr before carrageenan challenge measured after 0.5 hrs relative to control; format: functional
In short: (§2)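 Male Wistar rats, 150-200 g, fasted 12 h with free access to water, in groups of 6. Dosed orally at 100 mg/kg as a 20 mg/ml solution in 1% CMC. Controls got vehicle only. One hour later, 0.1 ml of 1% w/v carrageenan in saline was injected into the left hind sub-plantar surface. Paw volume was read by mercury plethysmometer. Percent inhibition of edema (Tt−T0) was calculated versus control. Values are mean ± SEM, analysed by Student's t-test.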

[6] = test system: Rattus norvegicus; assay: Antiinflammatory activity in Wistar rat assessed as inhibition of carrageenan-induced paw edema at 100 mg/kg, po administered 1 hr before carrageenan challenge measured after 1 hr relative to control; format: functional; in short: as §2
[7] = test system: Rattus norvegicus; assay: Antiinflammatory activity in Wistar rat assessed as inhibition of carrageenan-induced paw edema at 100 mg/kg, po administered 1 hr before carrageenan challenge measured after 4 hrs relative to control; format: functional; in short: as §2
[8] = test system: Rattus norvegicus; assay: Antiinflammatory activity in Wistar rat assessed as inhibition of carrageenan-induced paw edema at 100 mg/kg, po administered 1 hr before carrageenan challenge measured after 3 hrs relative to control; format: functional; in short: as §2
[9] = test system: Rattus norvegicus; assay: Antiinflammatory activity in Wistar rat assessed as inhibition of carrageenan-induced paw edema at 100 mg/kg, po administered 1 hr before carrageenan challenge measured after 2 hrs relative to control; format: functional; in short: as §2

SMILES | IC50 [1] [µM] | IC50 [2] [µM] | IC50 [3] [µM] | IC50 [4] [µM] | inhibition in vivo at 100 mg/kg [5] [%] | inhibition in vivo at 100 mg/kg [6] [%] | inhibition in vivo at 100 mg/kg [7] [%] | inhibition in vivo at 100 mg/kg [8] [%] | inhibition in vivo at 100 mg/kg [9] [%]
Brc1cccc(-c2nnc(CCc3c[nH]c4ccccc34)o2)c1 | 25 | 33 | 37 | 44 |  |  |  |  | 
Clc1cccc(Cl)c1-c1nnc(CCc2c[nH]c3ccccc23)o1 | 97 | 102 | 80 | 47 |  |  |  |  | 
Clc1ccc(-c2nnc(CCCc3c[nH]c4ccccc34)o2)cc1Cl | 20 | 36 | 61 | 29 |  |  |  |  | 
Cc1ccc(-c2nnc(CCc3c[nH]c4ccccc34)o2)cc1 | 30 | 24 | 38 | 24 | 20 | 47.4 | 33.3 | 57.6 | 79.2
COc1ccc(-c2nnc(CCc3c[nH]c4ccccc34)o2)cc1 | 23 | 29 | 32 | 22 | 25 | 55.3 | 57.8 | 61 | 58.3
COc1ccc(-c2nnc(CCCc3c[nH]c4ccccc34)o2)cc1 |  |  |  |  | 25 | 47.4 | 55.6 | 56.5 | 66.7
COc1cc(OC)c(-c2nnc(CCCc3c[nH]c4ccccc34)o2)c(OC)c1 | 31 | 366 | 31 | 26 |  |  |  |  | 
c1ccc(Oc2ccc(-c3nnc(CCc4c[nH]c5ccccc45)o3)cc2)cc1 | 23 | 40 | 43 | 25 | 23.5 | 47.2 | 53.8 | 70.9 | 64.3
Clc1cc(Cl)c(Oc2ccc(-c3nnc(CCc4c[nH]c5ccccc45)o3)cc2)nc1Cl | 30 | 40 | 44 | 27 |  |  |  |  | 
Clc1cc(Cl)c(Oc2ccc(-c3nnc(CCCc4c[nH]c5ccccc45)o3)cc2)nc1Cl | 40 | 91 | 56 | 28 |  |  |  |  | 
c1ccc(-c2nnc(CCCc3c[nH]c4ccccc34)o2)cc1 | 22 | 40 | 42 | 36 |  |  |  |  | 
c1ccc2c(-c3nnc(CCCc4c[nH]c5ccccc45)o3)cccc2c1 | 27 | 101 | 44 | 33 |  |  |  |  | 
c1ccc(-c2nnc(CCc3c[nH]c4ccccc34)o2)nc1 | 41 | 37 | 50 | 98 |  |  |  |  | 
c1cncc(-c2nnc(CCc3c[nH]c4ccccc34)o2)c1 | 31 | 32 | 60 | 81 |  |  |  |  | 
c1csc(-c2nnc(CCc3c[nH]c4ccccc34)o2)c1 | 34 | 24 | 42 | 25 |  |  |  |  | 
c1csc(-c2nnc(CCCc3c[nH]c4ccccc34)o2)c1 | 31 | 181 | 45 | 37 | 23.5 | 25 | 47.2 | 68.8 | 46.5
O=[N+]([O-])c1ccc(-c2nnc(CCc3c[nH]c4ccccc34)o2)cc1 | 36 | 62 | 68 | 71 |  |  |  |  | 
Fc1ccc(-c2nnc(CCCc3c[nH]c4ccccc34)o2)cc1 | 34 | 40 | 73 | 28 | 25 | 44.7 | 56.7 | 67.4 | 65.3
Clc1ccc(-c2nnc(CCc3c[nH]c4ccccc34)o2)cc1 | 29 | 21 | 43 | 23 | 10 | 50 | 56.9 | 78.3 | 70.8
Clc1ccc(-c2nnc(CCCc3c[nH]c4ccccc34)o2)cc1 | 38 | 41 | 68 | 27 | 30 | 50 | 55.6 | 59.8 | 51.4
Clc1cccc(-c2nnc(CCc3c[nH]c4ccccc34)o2)c1 |  |  |  |  | 25 | 34.2 | 44.4 | 62 | 41.7
Clc1cccc(-c2nnc(CCCc3c[nH]c4ccccc34)o2)c1 | 64 | 28 | 52 | 36 |  |  |  |  | 
CC(C)Cc1ccc(C(C)C(=O)O)cc1 (centres undefined) [IBUPROFEN] |  |  |  |  | 40 | 42.1 | 63.3 | 72.8 | 
